Test results reported in paper PMC3382646 (Journal of Computer-Aided Molecular Design, 2011).

Molecular target: T1, Bovine pancreatic trypsin (Bos taurus, UniProt P00760)
T1 sequence (P00760 24-246): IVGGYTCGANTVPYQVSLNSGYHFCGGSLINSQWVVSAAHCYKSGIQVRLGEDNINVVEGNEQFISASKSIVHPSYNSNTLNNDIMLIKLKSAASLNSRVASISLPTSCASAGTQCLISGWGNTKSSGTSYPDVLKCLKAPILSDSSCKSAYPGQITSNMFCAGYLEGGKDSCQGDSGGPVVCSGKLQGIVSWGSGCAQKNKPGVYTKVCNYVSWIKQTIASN
Experiment: X-ray crystallography of fragments soaked into trypsin crystals
Details: two-step soak, 24-48 h each, crystals in P212121, pH 5.8
Method in brief: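 Crystals soaked in DMSO-derived fragment/cryoprotectant mix, then transferred to fresh mix. At least two crystals per soak, liquid-nitrogen cooled; synchrotron, 181 × 1° frames, 1–3 s. Automated processing, ligand placed in active-site density, manual rebuilding.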

- Soaked fragment density: Yes
SMILES: NCc1cccc(N2CCCC2)c1 [CC 38513]
